Experimental findings from ChEMBL document CHEMBL1133378, “Synthesis and evaluation of daunorubicin-paclitaxel dimers” (Bioorg Med Chem Lett, 2000) are described below.

Structures are written as SMILES.

The IC50 is the concentration that gives 50% inhibition. Read a low IC50 as greater potency.

Holding throughout (assay type): functional, cell-based
Holding throughout (details): Homo sapiens

Experiment [1] concerns MES-SA/Dx5. The experiment can be described thus: The compound was evaluated for the growth inhibition of Dx5 w/PSC cell lines using MTT assay. An outline of the steps: (§1)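 MTT assay: MES-SA (uterine tumor) or P-gp-overexpressing MES-SA/Dx5 cells seeded at 80,000 cells/mL, grown 24 h at 37 C in humidified 5% CO2, then drug-exposed at serial dilutions for 72 h. MTT (5 mg/mL stock in PBS) added for 3 h, formazan dissolved in 0.1 N HCl-isopropanol, absorbance read at 570 nm. IC50 from plotted data, mean of 8-16 determinations.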
Background: Tetrazolium assays rely on reduction of a dye to a coloured formazan, in cell work by metabolically active cells.

The subject of experiment [2] is MES-SA/Dx5. The experiment can be described thus: The compound was evaluated for the growth inhibition of Dx5 cell lines using MTT assay. In a few lines: as §1
The subject of the next experiment is MES-SA. The experiment can be described thus: The compound was evaluated for the growth inhibition of MES-SA uterine tumor cell lines using MTT assay. In a few lines:
as §1

For `CC(=O)O[C@H]1C(=O)[C@@]2(C)[C@H]([C@H](OC(=O)c3ccccc3)[C@]3(O)C[C@H](OC(=O)[C@H](O)[C@@H](NC(=O)c4ccccc4)c4ccccc4)C(C)=C1C3(C)C)[C@]1(OC(C)=O)CO[C@@H]1C[C@@H]2O` [PACLITAXEL], the figures for the IC50 in the experiment on MES-SA/Dx5 [1], with MES-SA/Dx5 [2] and with MES-SA were 0.3 nM, 2700 nM and 0.6 nM, respectively.

Take `COc1cccc2c1C(=O)c1c(O)c3c(c(O)c1C2=O)C[C@@](O)(C(C)=O)C[C@@H]3O[C@H]1C[C@H](N)[C@H](O)[C@H](C)O1` [DAUNORUBICIN]: the figures for the IC50 with MES-SA/Dx5 [1], in the experiment with MES-SA/Dx5 [2] and with MES-SA were 14 nM, 2000 nM and 21 nM, respectively.

Take `CC(=O)O[C@H]1C(=O)[C@@]2(C)C([C@H](OC(=O)c3ccccc3)[C@]3(O)C[C@H](OC(=O)[C@H](O)[C@@H](NC(=O)c4ccccc4)c4ccccc4)C(C)=C1C3(C)C)[C@]1(OC(C)=O)CO[C@@H]1C[C@@H]2O.COc1cccc2c1C(=O)c1c(O)c3c(c(O)c1C2=O)C[C@@](O)(C(C)=O)C[C@@H]3OC1CC(N)C(O)C(C)O1` (stereo partly specified) [MIXTURE OF DAUNORUBICIN AND PACLITAXEL]: the IC50 in the experiment with MES-SA/Dx5 [2] is 1000 nM; in the experiment with MES-SA, 11 nM.

`COc1cccc2c1C(=O)c1c(O)c3c(c(O)c1C2=O)C[C@@](O)(C(C)=O)C[C@@H]3OC1CC(NC(=O)CCC(=O)NCCC(=O)O[C@@H]2C[C@@H]3OC[C@]3(OC(C)=O)C3[C@@H](OC(=O)c4ccccc4)[C@@]4(O)C[C@@H](OC(=O)[C@@H](O)[C@H](NC(=O)c5ccccc5)c5ccccc5)C(C)=C([C@H](OC(C)=O)C(=O)[C@]32C)C4(C)C)C(O)C(C)O1` (stereo partly specified): the IC50 is greater than 50000 nM in the experiment on MES-SA/Dx5 [2] and 700 nM in the experiment with MES-SA.

With `COc1cccc2c1C(=O)c1c(O)c3c(c(O)c1C2=O)C[C@@](O)(C(C)=O)C[C@@H]3OC1CC(NC(=O)CCCC(=O)NCCC(=O)O[C@@H]2C[C@@H]3OC[C@]3(OC(C)=O)C3[C@@H](OC(=O)c4ccccc4)[C@@]4(O)C[C@@H](OC(=O)[C@@H](O)[C@H](NC(=O)c5ccccc5)c5ccccc5)C(C)=C([C@H](OC(C)=O)C(=O)[C@]32C)C4(C)C)C(O)C(C)O1` (stereo partly specified), the IC50 was 1100 nM in the experiment on MES-SA/Dx5 [1], greater than 50000 nM in the experiment with MES-SA/Dx5 [2] and 950 nM in the experiment with MES-SA.

Consider `COc1cccc2c1C(=O)c1c(O)c3c(c(O)c1C2=O)C[C@@](O)(C(C)=O)C[C@@H]3OC1CC(NC(=O)c2ccc(C(=O)NCCC(=O)O[C@@H]3C[C@@H]4OC[C@]4(OC(C)=O)C4[C@@H](OC(=O)c5ccccc5)[C@@]5(O)C[C@@H](OC(=O)[C@@H](O)[C@H](NC(=O)c6ccccc6)c6ccccc6)C(C)=C([C@H](OC(C)=O)C(=O)[C@]43C)C5(C)C)cc2)C(O)C(C)O1` (stereo partly specified), for which the IC50 came to 1000 nM with MES-SA/Dx5 [1], 10000 nM in the experiment on MES-SA/Dx5 [2] and 1000 nM in the experiment on MES-SA.

With `COc1cccc2c1C(=O)c1c(O)c3c(c(O)c1C2=O)C[C@@](O)(C(C)=O)C[C@@H]3OC1CC(NC(=O)c2ccccc2C(=O)NCCC(=O)O[C@@H]2C[C@@H]3OC[C@]3(OC(C)=O)C3[C@@H](OC(=O)c4ccccc4)[C@@]4(O)C[C@@H](OC(=O)[C@@H](O)[C@H](NC(=O)c5ccccc5)c5ccccc5)C(C)=C([C@H](OC(C)=O)C(=O)[C@]32C)C4(C)C)C(O)C(C)O1` (stereo partly specified), the IC50 with MES-SA/Dx5 [1] is 36 nM; with MES-SA/Dx5 [2], 16000 nM; in the experiment with MES-SA it was 99 nM.

In the case of `COc1cccc2c1C(=O)c1c(O)c3c(c(O)c1C2=O)C[C@@](O)(C(C)=O)C[C@@H]3OC1CC(NC(=O)CCCCC(=O)NCCC(=O)O[C@@H]2C[C@@H]3OC[C@]3(OC(C)=O)C3[C@@H](OC(=O)c4ccccc4)[C@@]4(O)C[C@@H](OC(=O)[C@@H](O)[C@H](NC(=O)c5ccccc5)c5ccccc5)C(C)=C([C@H](OC(C)=O)C(=O)[C@]32C)C4(C)C)C(O)C(C)O1` (stereo partly specified), the values for the half-inhibitory concentration (IC50) in the experiment on MES-SA/Dx5 [2] and with MES-SA were greater than 50000 nM and 2300 nM, respectively.
